Cneo AK release: causes C. neoformans cell lysis; AID 651654; hit rate 0.2% among 360,000; lysis activity, % at 15 µM; adenylate kinase release luminescence, 4 h; normalised: neutral wells 0, clomiphene wells 100;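 active means mean lysis activity across replicates of at least 80%, whatever share of replicates individually reach that level; inactive means mean lysis activity below 80%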
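Assay system: C. neoformans cells. Amount: yeast cell density of 5 × 10^6 cells/mL. Technique: AK luminescence. Buffer or medium: YPD. Times: static 4 h at 37 °C with compound, 1 h detection. Dosing: single-point compound dose. Read-out: lysis from increased AK signal.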
PGC1a acetyl inh: modulators of PGC1a acetylation | U2OS PGC1a acetylation, AlphaScreen anti-acetyl-lysine; with virally co-expressed GCN5 acetyltransferase | inhibition, % at 15.6 µM | hit rate 0.17% among 350,000 | AID 651687;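 active means every replicate shows inhibition of at least 40%; inconclusive means mean inhibition at least 40% but some replicate below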;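 further: 0% = neutral control wells and 100% = positive control wells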
FGF22 binding: binders of recombinant human FGF22 by thermal shift; Q9HCT0; SYPRO orange fluorescence; percent of sucrose octasulfate shift, DMSO zero; activity (Tm shift, normalised), % at 9.99 µM; hit rate 1.5% among 340,000;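 active means mean Tm shift, scaled 0 neutral to 100 positive control, at about 1.3% or above, every replicate too, limit read from the data; inconclusive means no clear call, values can overlap the other calls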
Target sequence (Q9HCT0 whole entry, looked up): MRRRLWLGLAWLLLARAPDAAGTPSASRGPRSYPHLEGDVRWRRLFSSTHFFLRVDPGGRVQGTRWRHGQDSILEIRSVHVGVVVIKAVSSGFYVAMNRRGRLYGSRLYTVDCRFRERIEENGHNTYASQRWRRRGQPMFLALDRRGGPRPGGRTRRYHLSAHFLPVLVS
ERAP1 inh: inhibitors of human ERAP1 aminopeptidase; Q9NZ08; recombinant ERAP1, Leu-AMC fluorescence, 60 min; inhibition, % at 10.7 µM; hit rate 0.15% among 340,000;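 active means mean replicate inhibition of at least 30%, or all replicates individually reaching that 30% level; inactive means mean below 30% and not every replicate reaching it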;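 further: 0% = neutral control wells and 100% = L-leucinethiol positive control wells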
rRNA inh HTS: inhibits bacterial ribosomal RNA function over humanized ribosomes; E. coli WT GFP vs humanized-ribosome RFP mutants, fluorescence, 24 h; hits give low values; DMSO median 0, no signal -100; AID 720706; GFP signal change (wild-type ribosome), % (test concentration not listed); hit rate 1.6% among 350,000;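 active means significant combined selectivity score with lowered wild-type GFP, culture density cut under 30%, mutant RFP and density less affected; inactive means any of these conditions unmet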
HIV Env fusion: blocks HIV Env-driven cell-cell fusion. inhibition, % at 12.3 µM. HeLa-JRFL Env/CEM21 cell fusion, luciferase. hit rate 1.1% among 360,000;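 active means mean replicate inhibition score of at least 50 and every replicate individually at or above 50; inconclusive means only one of the two criteria met; inactive means mean below 50 and not all replicates reaching 50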;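 further: 0% = plate neutral controls and 100% = maraviroc near 300 nM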
* hit, by the source's call; i = inactive; ? = inconclusive; . = no result shown; ! = not active in a repeat; [ ] = another dose, or the depositor's remark. Shown are actives, neighbours in structure and some others; about 3.5% of the full set was active somewhere.

SMILES	Cneo AK release	PGC1a acetyl inh	FGF22 binding	ERAP1 inh	rRNA inh HTS	HIV Env fusion
COc1ccc(-c2cn3cc(C)ccc3n2)cc1OC	-6	-6	.	.	.	i
COc1ccc(C=CC(=O)c2cc(O)ccc2O)cc1	8	-8	0	1	-36*	-214
O=C(NCC(=O)N(c1ccccc1)C(C(=O)NC1CCCCC1)c1cccnc1)c1cccs1 (stereo unspecified)	1	-5	0	-1	13	56*
Cc1ccc(CONC(=O)c2ccc(OC(F)F)cc2)cc1	0	-13	0	-3	-3	-19
C[n+]1c2n(c3ccccc31)N=C(c1ccc(-c3ccccc3)cc1)CS2	.	-21	1	0	-58	66*
CCSc1nc(-c2ccccc2)nc(C(Cl)Cl)n1	0	-4	0	-1	3	81*
Nc1nonc1C(=O)NCCNCc1cc(Br)ccc1OCc1ccccc1F	-1	.	.	.	.	78*
CC(NCCCOc1cccc2ccccc12)c1ccccc1 (stereo unspecified)	8	-31	0	0	-48	75*
O=C(O)/C=C/C(=O)NCCCc1ccccc1	.	0	1	8	-12	0
O=C(C[C@@H]1CC[C@@H](NS(=O)(=O)c2ccccc2)[C@@H](CO)O1)N1CCC(Cc2ccccc2)CC1	.	8	0	3	-4	.
CCc1ccc(OCC(=O)NN2Cc3ccccc3C2=N)cc1	.	7	43*	3	2	-2
O=C(NCCN1CCOCC1)c1ccc2c(c1)N(Cc1cccc(F)c1)C(=O)c1ccccc1S2	.	7	0	-1	-14	-98
C[C@H](CO)N1C[C@H](C)[C@H](CN(C)C(=O)Nc2cccc3ccccc23)Oc2ccc(NC(=O)Nc3ccc(C(F)(F)F)cc3)cc2C1=O	0	3	0	.	-1	56*[16.7 µM]
COCCCNCC(O)COc1cccc2[nH]c(C)cc12 (stereo unspecified)	.	-4	1.4*	32*	18	10
CO[C@@H]1CN(C)C(=O)c2cc(NC(=O)c3ccccc3F)ccc2OC[C@@H](C)N(CC2CCOCC2)C[C@@H]1C	-4	-12	0	3	2	-11[16.7 µM]
CCOC(=O)Cn1c(=N)n(CCOc2cccc(C)c2)c2ccccc21	-1	4	.	.	.	-41
COc1ccc(Cl)cc1C1=NOC2(CCC2)C(=O)N1Cc1ccc(NC(C)=O)cc1	0	.	0	.	-1	67*
CCOP(=O)(OCC)C(Nc1ccc(F)cc1)c1ccccc1 (stereo unspecified)	3	-1	0	.	.	20
O=C1NC[C@@H](CCCCN2C[C@H](Cc3ccc(O)cc3)N(CCc3ccc(O)cc3)C(=O)C2=O)N(CCc2ccc(O)cc2)C1=O	.	.	0	-1	13	-177
CCCCCN(C(=O)CCC(=O)OCc1cccc(Cl)c1)c1c(N)n(CCCC)c(=O)[nH]c1=O	0	11	0	0	6	10
Cn1c(-c2ccccc2)cccc1=O	1	9	.	.	.	-23
O=C(CN1CCN(Cc2ccccc2)CC1)Nc1cccc(S(=O)(=O)N2CCCCCC2)c1	.	-11	43*	-2	-21	10
CCN1C(=O)C(c2ccc(O)cc2)(c2ccc(O)cc2)c2ccccc21	.	37	0	1	-5	-12
Cc1nn(C)c(C)c1S(=O)(=O)N1CCCC(C(=O)N2CCN(c3ccc(Cl)cc3)CC2)C1 (stereo unspecified)	-4	-8	.	.	.	63*
c1csc(C(c2nnnn2C2CCCCC2)N2CCCC3(CCCCC3)C2)c1 (stereo unspecified)	1	3	.	.	.	115*
SMILES	Cneo AK release	PGC1a acetyl inh	FGF22 binding	ERAP1 inh	rRNA inh HTS	HIV Env fusion
COc1ccc(C(=O)OCC(=O)c2ccc(F)cc2)cc1OC	-3	.	0	4	-22*	22
COc1ccccc1CN1CCCC(C(=O)N(C)Cc2ccccc2)C1 (stereo unspecified)	.	45*	.	.	.	.
CCCC#Cc1ccc2c(c1)O[C@H](CN(C)C(=O)C1CCCCC1)[C@@H](C)CN([C@H](C)CO)S2(=O)=O	.	3	.	.	1	23[16.7 µM]
COc1ccc(C2C(C(=O)c3cccs3)=C(O)C(=O)N2c2cccc(C)n2)cc1OC (stereo unspecified)	.	.	0	4	.	-40
Cc1cc(O)c2c(c1O)C(=O)[C@]13C(=C2O)C(=O)[C@@H]2[C@@H](O)[C@H]1[C@@H]1[C@H](O)[C@H]3C(=O)C3=C(O)c4c(O)cc(C)c(O)c4C(=O)[C@]312	-3	-7	.	.	.	.
O=C1c2[nH]c(=O)[nH]c(=O)c2CN1Cc1ccccc1	1	2	0	0	-3	-9
O=S(=O)(c1ccc(F)cc1)N1CCN(C(=S)NCCc2ccccc2)CC1	-1	.	0	1	3	.
COc1ccc(Cl)cc1NC(=O)CN(C)C(=O)Cn1[nH]c(=O)c2ccccc2c1=O	-1	0	0	4	-20*	6
CCOC(=O)CC1(CCc2ccccc2)Oc2ccccc2N1S(=O)(=O)c1ccc(C)cc1 (stereo unspecified)	.	.	0	1	3	26
CCOC(=O)C1=C(CC)Nc2ccccc2N=C1NC(=O)c1cc(S(=O)(=O)N2CCOCC2)ccc1C	-1	-1	0	1	-4	-39
C[C@H](CO)N1C[C@H](C)[C@H](CN(C)Cc2ccc3c(c2)OCCN3C)OCc2cn(nn2)CCCC1=O	5	-10	0	0	3	-11[16.7 µM]
Cc1noc(C)c1S(=O)(=O)N(C)C[C@H]1OCCCC[C@H](C)Oc2ccc(NC(=O)Nc3ccc4c(c3)OCO4)cc2C(=O)N([C@@H](C)CO)C[C@@H]1C	10	-16	0	.	-2	60*[16.7 µM]
O=C(COC(=O)c1ccc(Br)cc1)NC1CCCC1	-1	.	0	0	3	-3
Cn1c(=O)n(C)c2cc([N+](=O)[O-])c(N3CCN(C(=O)c4ccccc4)CC3)cc21	2	-4	.	.	.	55*
COc1ccc(OC)c(NC(=O)NNC(=O)COc2ccc(F)cc2F)c1	4	.	0	-1	3	-18
CCOC(=O)/C=C1\SCC(=O)N1CC(=O)NCc1ccc(OC)c(OC)c1	.	3	43*	-3	18	-5
CCC(C)n1c(=S)[nH]c2c(sc3ccc([N+](=O)[O-])cc32)c1=O (stereo unspecified)	-6	.	0	1	-32*	-5
O=S(=O)(c1cccc2cccnc12)N1CCCc2ccccc21	-2	-6	43*	0	4	11
CC(=O)C1=C(c2ccccc2)OC(N)=C(C#N)C1c1ccc(O)cc1 (stereo unspecified)	.	.	0	9	-5	-3
Cn1c(=O)c2c(nc(SCC(=O)NC3CCCC3)n2C)n(C)c1=O	1	.	0	0	-1	2
Cc1ccc(NC(=O)c2cccc(S(=O)(=O)N3CCN(c4ccccc4)CC3)c2)nc1	-1	-11	0	4	-4	57*
Cc1ccc(-n2ncc3c2CCCC3NC(=O)c2ccccc2N2CCOCC2)cc1C (stereo unspecified)	-4	-1	0	2	-43	21

Compound activity from PubChem BioAssay.
